One series concerns parasites. The conditions noted are these: cited from earlier work.
The test system of series [1] is L. braziliensis. The following applies: 10 μg/ml TBO; cited from earlier work.
Series [2] has as its system J774A.1 macrophages cell line. Nature of the series: Cytotoxicity. It is filed as cell-based, mice.
The test system of another series is L. major promastigotes. Nature of the series: Promastigote growth inhibition. It counts as cell-based, Leishmania major. The gist of the method: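 Stationary-phase (5 d) L. major MRHO/IR/75/ER promastigotes (1×10^6) were grown at 26 °C in RPMI-1640 with 10% heat-inactivated FCS, pH 7.4. They received TBO (7.8–500 μg/ml) plus 630 nm LED irradiation. MTT at 570 nm was read at 2, 24 and 48 h, as % of untreated OD. IC50 came from dose-response curves, triplicates. SI = macrophage CC50/promastigote IC50.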

A further series deals with L. major. The conditions noted are these: cited from earlier work.
Series [3] relates to L. braziliensis. The following applies: in-vitro; cited from earlier work.

Read-outs that look alike come from different tables or passages of the source.

Regarding `CN(C)c1ccc2nc3ccc(=[N+](C)C)cc-3sc2c1` [MB, methylene blue], the “decrease of parasites viability” value in the series on parasites (PDT) is “more than 70%”; in the series on parasites (in the dark, higher concentration of MB), “up to 50%”.

As for `Cc1cc2nc3ccc(N(C)C)cc3[s+]c2cc1N.[Cl-]` [TBO, Toluidine Blue O], in the series with L. braziliensis [1], the parasite viability result was “significantly reduced”. In series [2], the “toxicity to macrophages compared to glucantime (positive control)” value was “less toxicity”. Besides, in series [2] (dark group), the “cytotoxicity to J774.A1 macrophages” value is given as “no cytotoxic”. The decrease in viability result in the series on L. major promastigotes (PDT, three highest concentrations, after 24 h) is on record as “more than 70%”. Moreover, in the series on L. major promastigotes (dark group (no PDT), highest concentrations), the toxicity to parasites entry was “intermediate toxicity”.

Take Aluminum phthalocyanine: the phototoxicity result in the series with L. major (10.0μM concentration and 10 J/cm^2 irradiation) is “phototoxic”.

For the compound aluminum phthalocyanine tetra sulfonate, the “elimination of parasites by PDT” value with L. major (in-vitro) and in the series on L. braziliensis [3] was “effectively eliminated” each time.

Values taken from publication PMC8819215 (Iranian Journal of Public Health, 2021).
